Data published in ChEMBL document CHEMBL3860039, “Structure-Activity Relationship and Signaling of New Chimeric CXCR4 Agonists” (J Med Chem, 2016).

Legend:
Type in all cases: cell-based
[1] = target: T1, C-X-C chemokine receptor type 4 (Homo sapiens, UniProt P61073); assay: Agonist activity at CXCR4 in human REH cells assessed as optimal concentration causing maximum induction of chemotaxis incubated for 3 hrs by transwell migration assay
Procedure, shortened: (§1)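 REH acute lymphoblastic B-cell leukaemia cells washed in RPMI; 100 000 cells in RPMI + 0.2% BSA seeded on top of 5 μm pore polycarbonate transwell, peptide dilutions in same medium in bottom chamber; 3 h, 37 °C, 5% CO2. Migrated cells in lower chamber counted by automated counter, expressed as % of seeded cells; peak = concentration giving maximal migration. Three experiments in triplicate.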

[2] = target: T1, C-X-C chemokine receptor type 4; assay: Agonist activity at HA-tagged human CXCR4 receptor expressed in HEK293 cells co-transfected with Galphai1-91-RlucII, Gbeta1, and GFP10-G-gamma1 incubated for 7 mins by Galpha1 protein activation-based BRET assay
Procedure, shortened: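 HEK293 cells (3 × 10^6 per 100 mm dish) co-transfected via polyethylenimine with HA-hCXCR4 plus Gαi1-91-RlucII, Gβ1, GFP10-Gγ1; replated at 24 h, 100 000 cells/well. At 48 h, washed in HBSS/0.1% BSA, exposed to ligand 10−12 to 10−5 M for 7 min, then coelenterazine-400A 5 μM final; BRET2 515/400 nm ratio. EC50 (Gαi dissociation) and Emax from three experiments in triplicate.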

[3] = target: T1, C-X-C chemokine receptor type 4; assay: Displacement of [125I]-CXCL12 from HA-tagged human recombinant CXCR4 expressed in HEK293 cells incubated for 1 hr by gamma-radiation counting analysis
[4] = target: T1, C-X-C chemokine receptor type 4; assay: Agonist activity at CXCR4 in human REH cells assessed as induction of chemotaxis incubated for 3 hrs by transwell migration assay; procedure, shortened: as §1

T1 sequence (P61073 whole entry): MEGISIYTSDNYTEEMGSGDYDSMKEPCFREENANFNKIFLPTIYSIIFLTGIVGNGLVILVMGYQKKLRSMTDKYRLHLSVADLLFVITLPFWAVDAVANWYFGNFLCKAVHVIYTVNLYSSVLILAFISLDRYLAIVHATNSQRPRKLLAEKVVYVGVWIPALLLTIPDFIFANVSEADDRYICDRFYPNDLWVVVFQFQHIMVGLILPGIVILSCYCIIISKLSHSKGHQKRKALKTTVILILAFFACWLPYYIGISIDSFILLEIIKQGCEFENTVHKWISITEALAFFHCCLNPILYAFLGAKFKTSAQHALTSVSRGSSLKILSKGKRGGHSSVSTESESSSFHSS

SMILES | Activity [1] [nM] | EC50 [2] [nM] | Emax [2] [%] | IC50 [3] [nM] | %max [4] [%]
CC(C)C[C@H](NC(=O)[C@H](CO)NC(=O)[C@H](C)NC(=O)[C@@H]1CCCN1C(=O)[C@@H](N)CCCCN)C(=O)N[C@@H](CO)C(=O)N[C@@H](Cc1ccc(O)cc1)C(=O)N[C@@H](CCCNC(=N)N)C(=O)N[C@@H](CO)C(=O)N[C@@H](C)C(=O)NCCCC[C@H](NC(=O)[C@@H]1CSSC[C@H](NC(=O)[C@H](Cc2ccc3ccccc3c2)NC(=O)[C@H](CCCNC(=N)N)NC(=O)[C@@H](N)CCCNC(=N)N)C(=O)N[C@@H](Cc2ccc(O)cc2)C(=O)N[C@@H](CCCNC(=N)N)C(=O)N[C@@H](CCCCN)C(=O)N[C@H](CCCCN)C(=O)N2CCC[C@H]2C(=O)N[C@@H](Cc2ccc(O)cc2)C(=O)N[C@@H](CCCNC(=N)N)C(=O)N[C@@H](CCCNC(=N)N)C(=O)N1)C(=O)O | 10 | 92 | 50 | 56 | 30
CC(C)C[C@H](NC(=O)[C@H](C)NC(=O)[C@@H](NC(=O)[C@@H]1CCCN1C(=O)[C@@H](N)CCCCN)C(C)C)C(=O)N[C@@H](CO)C(=O)N[C@@H](Cc1ccc(O)cc1)C(=O)N[C@@H](CCCNC(=N)N)C(=O)N[C@@H](CO)C(=O)N[C@@H](C)C(=O)NCCCC[C@H](NC(=O)[C@@H]1CSSC[C@H](NC(=O)[C@H](Cc2ccc3ccccc3c2)NC(=O)[C@H](CCCNC(=N)N)NC(=O)[C@@H](N)CCCNC(=N)N)C(=O)N[C@@H](Cc2ccc(O)cc2)C(=O)N[C@@H](CCCNC(=N)N)C(=O)N[C@@H](CCCCN)C(=O)N[C@H](CCCCN)C(=O)N2CCC[C@H]2C(=O)N[C@@H](Cc2ccc(O)cc2)C(=O)N[C@@H](CCCNC(=N)N)C(=O)N[C@@H](CCCNC(=N)N)C(=O)N1)C(=O)O | 10 | 56 | 81 | 25 | 50
CC(C)C[C@H](NC(=O)[C@H](CO)NC(=O)[C@@H](NC(=O)[C@@H]1CCCN1C(=O)[C@@H](N)CCCCN)C(C)C)C(=O)N[C@@H](CO)C(=O)N[C@@H](Cc1ccc(O)cc1)C(=O)N[C@@H](C)C(=O)N[C@@H](CO)C(=O)N[C@@H](C)C(=O)NCCCC[C@H](NC(=O)[C@@H]1CSSC[C@H](NC(=O)[C@H](Cc2ccc3ccccc3c2)NC(=O)[C@H](CCCNC(=N)N)NC(=O)[C@@H](N)CCCNC(=N)N)C(=O)N[C@@H](Cc2ccc(O)cc2)C(=O)N[C@@H](CCCNC(=N)N)C(=O)N[C@@H](CCCCN)C(=O)N[C@H](CCCCN)C(=O)N2CCC[C@H]2C(=O)N[C@@H](Cc2ccc(O)cc2)C(=O)N[C@@H](CCCNC(=N)N)C(=O)N[C@@H](CCCNC(=N)N)C(=O)N1)C(=O)O | 10000 | 40 | 25 | 300 | 16
CC(C)C[C@H](NC(=O)[C@H](CO)NC(=O)[C@@H](NC(=O)[C@@H]1CCCN1C(=O)[C@@H](N)CCCCN)C(C)C)C(=O)N[C@@H](CO)C(=O)N[C@@H](Cc1ccc(C(=O)c2ccccc2)cc1)C(=O)N[C@@H](CCCNC(=N)N)C(=O)N[C@@H](CO)C(=O)N[C@@H](C)C(=O)NCCCC[C@H](NC(=O)[C@@H]1CSSC[C@H](NC(=O)[C@H](Cc2ccc3ccccc3c2)NC(=O)[C@H](CCCNC(=N)N)NC(=O)[C@@H](N)CCCNC(=N)N)C(=O)N[C@@H](Cc2ccc(O)cc2)C(=O)N[C@@H](CCCNC(=N)N)C(=O)N[C@@H](CCCCN)C(=O)N[C@H](CCCCN)C(=O)N2CCC[C@H]2C(=O)N[C@@H](Cc2ccc(O)cc2)C(=O)N[C@@H](CCCNC(=N)N)C(=O)N[C@@H](CCCNC(=N)N)C(=O)N1)C(=O)O | 10 | 76 | 90 | 34 | 69
CC(C)C[C@H](NC(=O)[C@H](CO)NC(=O)[C@@H](NC(=O)[C@@H]1CCCN1C(=O)[C@@H](N)CCCCN)C(C)C)C(=O)N[C@@H](CO)C(=O)N[C@@H](Cc1ccc(F)cc1)C(=O)N[C@@H](CCCNC(=N)N)C(=O)N[C@@H](CO)C(=O)N[C@@H](C)C(=O)NCCCC[C@H](NC(=O)[C@@H]1CSSC[C@H](NC(=O)[C@H](Cc2ccc3ccccc3c2)NC(=O)[C@H](CCCNC(=N)N)NC(=O)[C@@H](N)CCCNC(=N)N)C(=O)N[C@@H](Cc2ccc(O)cc2)C(=O)N[C@@H](CCCNC(=N)N)C(=O)N[C@@H](CCCCN)C(=O)N[C@H](CCCCN)C(=O)N2CCC[C@H]2C(=O)N[C@@H](Cc2ccc(O)cc2)C(=O)N[C@@H](CCCNC(=N)N)C(=O)N[C@@H](CCCNC(=N)N)C(=O)N1)C(=O)O | 10 | 83 | 60 | 78 | 43
CC(C)C[C@H](NC(=O)[C@H](CO)NC(=O)[C@H](Cc1ccc2cc3ccccc3cc2c1)NC(=O)[C@@H]1CCCN1C(=O)[C@@H](N)CCCCN)C(=O)N[C@@H](CO)C(=O)N[C@@H](Cc1ccc(O)cc1)C(=O)N[C@@H](CCCNC(=N)N)C(=O)N[C@@H](CO)C(=O)N[C@@H](C)C(=O)NCCCC[C@H](NC(=O)[C@@H]1CSSC[C@H](NC(=O)[C@H](Cc2ccc3ccccc3c2)NC(=O)[C@H](CCCNC(=N)N)NC(=O)[C@@H](N)CCCNC(=N)N)C(=O)N[C@@H](Cc2ccc(O)cc2)C(=O)N[C@@H](CCCNC(=N)N)C(=O)N[C@@H](CCCCN)C(=O)N[C@H](CCCCN)C(=O)N2CCC[C@H]2C(=O)N[C@@H](Cc2ccc(O)cc2)C(=O)N[C@@H](CCCNC(=N)N)C(=O)N[C@@H](CCCNC(=N)N)C(=O)N1)C(=O)O | 10 | 81 | 68 | 48 | 75
CC(C)C[C@H](NC(=O)[C@H](CO)NC(=O)[C@H](Cc1ccc(C(=O)c2ccccc2)cc1)NC(=O)[C@@H]1CCCN1C(=O)[C@@H](N)CCCCN)C(=O)N[C@@H](CO)C(=O)N[C@@H](Cc1ccc(O)cc1)C(=O)NCCOCCOCCOCCC(=O)NCCCC[C@H](NC(=O)[C@@H]1CSSC[C@H](NC(=O)[C@H](Cc2ccc3ccccc3c2)NC(=O)[C@H](CCCNC(=N)N)NC(=O)[C@@H](N)CCCNC(=N)N)C(=O)N[C@@H](Cc2ccc(O)cc2)C(=O)N[C@@H](CCCNC(=N)N)C(=O)N[C@@H](CCCCN)C(=O)N[C@H](CCCCN)C(=O)N2CCC[C@H]2C(=O)N[C@@H](Cc2ccc(O)cc2)C(=O)N[C@@H](CCCNC(=N)N)C(=O)N[C@@H](CCCNC(=N)N)C(=O)N1)C(=O)O | 100 | 207 | 75 | 112 | 40
CC(C)C[C@H](NC(=O)[C@H](CO)NC(=O)[C@@H](NC(=O)[C@@H]1CCCN1C(=O)[C@@H](N)CCCCN)C(C)C)C(=O)N[C@@H](CO)C(=O)N[C@@H](Cc1ccc(O)cc1)C(=O)N[C@@H](CCCNC(=N)N)C(=O)N[C@@H](C)C(=O)N[C@@H](C)C(=O)NCCCC[C@H](NC(=O)[C@@H]1CSSC[C@H](NC(=O)[C@H](Cc2ccc3ccccc3c2)NC(=O)[C@H](CCCNC(=N)N)NC(=O)[C@@H](N)CCCNC(=N)N)C(=O)N[C@@H](Cc2ccc(O)cc2)C(=O)N[C@@H](CCCNC(=N)N)C(=O)N[C@@H](CCCCN)C(=O)N[C@H](CCCCN)C(=O)N2CCC[C@H]2C(=O)N[C@@H](Cc2ccc(O)cc2)C(=O)NC(CCCNC(=N)N)C(=O)N[C@@H](CCCNC(=N)N)C(=O)N1)C(=O)O (stereo not given in full) | 1000 | 111 | 21 | 137 | 19
